TRPC4 inh: inhibitors of mouse TRPC4 channel; Q9QUQ5; HEK293 TRPC4beta/mu-opioid, DAMGO-evoked Fluo4 calcium flux; active compounds read low; B-score at 10 µM; hit rate 0.39% among 300,000; AID 2247;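 active = B-score over 3 SD under the library average, no early fluorescence shift, positive overall ratio signal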
Target sequence (Q9QUQ5 whole entry, looked up): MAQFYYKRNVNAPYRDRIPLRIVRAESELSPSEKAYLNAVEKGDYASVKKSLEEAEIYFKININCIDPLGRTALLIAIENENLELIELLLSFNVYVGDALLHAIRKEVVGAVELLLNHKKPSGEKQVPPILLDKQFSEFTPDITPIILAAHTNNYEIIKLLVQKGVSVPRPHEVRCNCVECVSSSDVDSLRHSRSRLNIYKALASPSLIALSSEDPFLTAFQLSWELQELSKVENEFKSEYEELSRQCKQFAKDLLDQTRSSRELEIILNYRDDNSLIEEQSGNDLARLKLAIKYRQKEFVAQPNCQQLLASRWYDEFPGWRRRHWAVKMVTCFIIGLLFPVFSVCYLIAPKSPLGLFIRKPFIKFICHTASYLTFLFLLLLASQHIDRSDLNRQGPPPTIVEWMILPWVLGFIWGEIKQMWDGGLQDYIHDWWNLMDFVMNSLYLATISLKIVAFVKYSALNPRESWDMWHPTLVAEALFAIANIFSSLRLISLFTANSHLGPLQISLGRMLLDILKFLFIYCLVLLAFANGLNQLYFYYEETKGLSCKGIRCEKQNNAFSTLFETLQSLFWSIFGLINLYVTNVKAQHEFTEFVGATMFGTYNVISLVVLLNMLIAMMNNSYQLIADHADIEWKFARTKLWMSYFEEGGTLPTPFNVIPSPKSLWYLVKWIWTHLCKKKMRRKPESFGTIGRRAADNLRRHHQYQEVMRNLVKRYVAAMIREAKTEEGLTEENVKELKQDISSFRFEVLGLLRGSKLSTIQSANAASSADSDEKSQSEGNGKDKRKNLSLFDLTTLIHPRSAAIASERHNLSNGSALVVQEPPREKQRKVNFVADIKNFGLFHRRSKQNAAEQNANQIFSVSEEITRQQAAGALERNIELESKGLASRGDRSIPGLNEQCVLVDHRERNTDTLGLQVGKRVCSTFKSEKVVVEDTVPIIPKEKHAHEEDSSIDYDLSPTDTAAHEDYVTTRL
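System: stable TRPC4beta/mu-opioid receptor HEK293 cells; Dosing: single-point compound dosing; Measured by: Fluo4 Ca2+ flux fluorescence; Read-out basis: per-well B score of integrated baseline-normalized Fluo4 ratio.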
TRPC4 agonist: opens the mouse TRPC4 cation channel. hit rate 0.49% among 310,000. B-score at 10 µM. HEK293 TRPC4beta/mu-opioid, Fluo4 calcium fluorescence; active compounds read high. AID 2237;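 active = B-score above 5 SD of library B-scores, and initial fluorescence ratio not above library mean plus 5 SD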;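 also: positive B-score marks a calcium rise read as TRPC4 activation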
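System – HEK293 cells stably co-expressing mouse TRPC4beta and mu-opioid receptor · Signal – Fluo4 calcium-sensitive dye fluorescence, kinetic, 1 Hz baseline · Benchmarks – buffer (low) and maximal DAMGO (high) · Read-out – B score of integrated fluorescence ratio per well · Incubation – dye loading 45 min room temperature, 110 s kinetic read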
Kir21 inh: inhibitors of mouse Kir2.1 inward-rectifier potassium channel | P35561 | HEK293-Kir2.1, FluxOR thallium flux fluorescence; active compounds read low | B-score at 10 µM | hit rate 0.85% among 310,000 | AID 1672;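 active = fluorescence ratio B-score at or below minus 3 SD of library scores, with starting-brightness B-score within 2 SD, cut at about -4.2 in these data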;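 also: channel flux triggered by added potassium and thallium sulfate stimulus; B-score of peak minus minimum fluorescence over baseline after thallium stimulus; more negative B-score means stronger Kir2.1 block with less thallium influx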
TRPC4 PAM: TRPC4 (mouse) allosteric potentiation | HEK293 TRPC4beta/mu-opioid, DAMGO EC20, Fluo-4 Ca2+ flux; active compounds read high | B-score at 10 µM | hit rate 0.42% among 310,000 | AID 2227;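 active = B-score of calcium response area above 5 SD of library B-scores, with initial fluorescence ratio within 5 SD of library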;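 also: B-score of integrated fluorescence ratio over time as area under calcium response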
TRPC6 inhibitor: inhibitors of mouse TRPC6 channel; hit rate 1.1% among 310,000; HEK293-TRPC6, membrane potential dye, ACh-evoked depolarization; active compounds read low; Q61143; B-score at 10 µM;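 active = B-score under library mean minus 3 SD, initial fluorescence not abnormally high, positive integrated signal ratio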;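 also: B-score derived from integrated fluorescence ratio over the kinetic read; more negative B-score means stronger inhibition of depolarization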
TRPC6 act: activators of mouse TRPC6 channel. HEK293-TRPC6 membrane potential dye fluorescence; active compounds read high. B-score at 10 µM. AID 2550. hit rate 0.13% among 310,000;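 active = B-score of the integrated fluorescence ratio above library mean plus 3 SD, and starting fluorescence ratio within library mean plus 5 SD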;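 also: higher score means more depolarization so channel activation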
TRPC4 sel inh 2: mouse TRPC4 off-target activity of TRPC6 inhibitors, second screen | HEK293 TRPC4/MOR, membrane potential dye fluorescence; channel activated by saturating DAMGO dose | inhibition, % at 10 µM | hit rate 42% among 920 | shares compounds with TRPC6 inhibitor;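 active = compounds whose fluorescence signal differed from control wells by over 3 SD, either direction, in both duplicate plates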
TRPC4 spec: selectivity of TRPC6 inhibitors: effect on mouse TRPC4 | shares compounds with TRPC6 inhibitor | HEK293 TRPC4/mu-opioid, membrane potential fluorescence | activity change, negative = inhibition, % at 10 µM | hit rate 61% among 920;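 active = rise or fall in signal beyond 3 SD of buffer-only wells in both replicate plates, either sign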;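 also: integrated kinetic ratio of fluorescence range over baseline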
HEK293 MPD ctr 2-1: second counter-screen for TRPC6 inhibitors: parental HEK293 cells | shares compounds with TRPC6 inhibitor | parental HEK293 membrane potential dye fluorescence; maximal acetylcholine challenge after compound addition | signal change vs control, % at 10 µM | hit rate 31% among 920 | AID 2779;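 active = membrane potential signal moving either way by over 3 SD of the maximum-effect control, in both duplicate plates, meaning non-specific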
HEK293 MPD ctr-1: parental HEK293 nonspecific activity of TRPC6 inhibitors. shares compounds with TRPC6 inhibitor. parental HEK293 membrane potential dye fluorescence. membrane potential signal change, % at 10 µM. hit rate 60% among 920;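 active = membrane potential signal shifting up or down by more than 3 SD of buffer-only wells, on both duplicate plates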
HEK293 MPD ctr-2: checks TRPC6 modulator effects in parental HEK293 cells | shares compounds with TRPC6 inhibitor | membrane potential dye fluorescence | membrane potential signal change, % at 10 µM | hit rate 51% among 2,400 | AID 488924;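 active = membrane potential signal moves up or down beyond 5 SD from buffer-only wells, on both duplicate plates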
HEK293 MPD ctr 2-2: parental HEK293 nonspecific activity of TRPC6 modulators, second screen; hit rate 14% among 2,400; shares compounds with TRPC6 inhibitor; inhibition, % at 10 µM; membrane potential dye fluorescence; after compound, maximal acetylcholine stimulation;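 active = membrane potential signal drops by more than 5 SD from the mean control signal, in both duplicate plates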;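 also: plate controls were acetylcholine ECmax control wells for no effect and buffer only wells for full effect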
TRPC4/MOR mod: mouse TRPC4 off-target activity of TRPC6 modulators | HEK293 TRPC4/mu-opioid, membrane potential fluorescence | shares compounds with TRPC6 inhibitor | hit rate 69% among 2,400 | percent change from control (negative = decrease, positive = increase), % at 10 µM;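 active = membrane potential signal moved up or down beyond 5 SD of buffer control wells, in both duplicate plates, actives on both sides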;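 also: plate controls were assay buffer wells for no effect and DAMGO maximal-effect wells for full effect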
TRPC4/MOR inh 2: second check of whether TRPC6 modulators also affect mouse TRPC4; shares compounds with TRPC6 inhibitor; inhibition, % at 10 µM; HEK293 TRPC4/mu-opioid, membrane potential dye fluorescence; stimulated with maximal-effect DAMGO; hit rate 55% among 2,400;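 active = drop in membrane potential signal beyond 5 SD of the control wells in both duplicate plates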;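 also: TRPC4 counter screen for TRPC6 hits run under conditions tuned for TRPC6 not TRPC4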
TRPC6 inh conf: mouse TRPC6 inhibitor confirmation | hit rate 43% among 3,300 | AID 488960 | inhibition, % at 10 µM | shares compounds with TRPC6 inhibitor | HEK293-TRPC6, membrane potential dye, ACh-evoked depolarization;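 active = fluorescence ratio falls more than 5 SD below the full-stimulation control mean, in both duplicate runs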;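 also: integrated fluorescence ratio of peak minus minimum over baseline after agonist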
TRPC6 act conf: confirmation of mouse TRPC6 activators | shares compounds with TRPC6 inhibitor | HEK293-TRPC6 membrane potential dye fluorescence, FDSS | activation, % at 10 µM | hit rate 11% among 2,800 | AID 488961;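 active = ratio signal rise beyond 5 SD above unstimulated control wells' mean, seen in both duplicate runs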;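 also: plate controls were buffer EC0 wells for no effect and acetylcholine ECmax response for full effect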
* = called active by the depositor; i = inactive; · = not tested or not shown. A selection: hits, their analogues and other compounds. The true share with any hit is near 2.9%.

SMILES	TRPC4 inh	TRPC4 agonist	Kir21 inh	TRPC4 PAM	TRPC6 inhibitor	TRPC6 act	HEK293 MPD ctr-2	HEK293 MPD ctr 2-2	TRPC4/MOR mod	TRPC4/MOR inh 2	TRPC6 inh conf	TRPC6 act conf	others
Oc1ccccc1-c1nc(NCc2ccccc2)c2ccccc2n1	i	i	1.06	i	i	i	·	·	·	·	·	·
O=[N+]([O-])c1ccc(Nc2ccccc2)c2nonc12	i	i	0.68	i	i	i	·	·	·	·	·	·
CN1CCS/C1=C/C=C1/SC(=S)N(Cc2ccccc2)C1=O	i	i	-2.18	i	i	19.1*	277.5%*	i	49.0%*	i	i	112.5%*
Cc1ccccc1-c1cc2nc(-c3ccc([N+](=O)[O-])cc3)cc(=O)n2[nH]1	i	i	2.87	i	i	i	·	·	·	·	·	·
CCC1CN(C(=O)NCc2ccc(F)cc2)c2cc(C)ccc2O1 (centres undefined)	i	i	-1.91	i	i	i	·	·	·	·	·	·
c1ccc(COc2ccccc2CNC2CCCC2)cc1	i	i	-2.91	i	-7.74*	i	531.0%*	130.5%*	111.5%*	90.5%*	107.5%*	·
Cc1cccn2c(=O)c3cc(C#N)c(=N)n(Cc4ccncc4)c3nc12	i	i	0.01	i	-5.65*	i	-167.5%*	i	-29.5%*	i	i	i
O=C1CCC(c2ccccc2)(C2CCN(Cc3ccccc3)CC2)C(=O)N1 (centres undefined)	i	i	-1.16	i	-6.29*	i	95.5%*	84.5%*	20.5%*	35.0%*	74.5%*	·
CSc1ccc(/C=N/NC(=O)CN2CCN(Cc3ccc(Cl)cc3)CC2)cc1	i	i	0.93	i	i	i	·	·	·	·	·	·
CC1=NN(c2ccccc2)C(=O)/C1=C/c1cc(C)n(C2CC2)c1C	i	i	0.53	i	i	i	·	·	·	·	·	·
O=C(COc1ccccc1)N1c2ccccc2Sc2ccccc21	i	i	-0.97	i	i	i	·	·	·	·	·	·
Cc1cc(NCCN2CCOCC2)c2ccc3ccccc3c2n1	i	i	-2.2	i	-6.5*	i	-93.5%*	65.0%*	-26.0%*	70.5%*	57.0%*	i
Cc1cnc(=O)[nH]c1SCc1ccc(C(F)(F)F)cc1	i	i	-0.05	i	i	i	·	·	·	·	·	·
Cc1ccc(C(=O)CN2C(=O)C(C)Oc3ccccc32)cc1 (centres undefined)	i	i	3.29	i	i	i	·	·	·	·	·	·
N=c1n(Cc2ccccc2)c2ccccc2n1CC(O)COc1ccccc1 (centres undefined)	i	56*	-7.14*	i	-9.91*	i	·	·	·	·	63.0%*	·	TRPC4 sel inh 2=-6.5%*;TRPC4 spec=56.0%*;HEK293 MPD ctr 2-1=i;HEK293 MPD ctr-1=13.7%*
Clc1ccccc1Sc1ccc(-c2ccccn2)s1	i	i	2.6	i	i	i	·	·	·	·	·	·
CN(C(=O)COC(=O)c1ccc(S(=O)(=O)N2CCOCC2)cc1)C1CCCCC1	i	i	0.52	i	i	i	·	·	·	·	·	·
CCn1c(/N=C/c2c[nH]c3ccccc23)nc2ccccc21	i	i	0	i	-8.06*	i	·	·	·	·	53.1%*	i	TRPC4 sel inh 2=75.0%*;TRPC4 spec=-9.7%*;HEK293 MPD ctr 2-1=i;HEK293 MPD ctr-1=-165.0%*
O=C1c2ccccc2C(=O)N1CCCc1nc(-c2ccccn2)no1	i	i	-0.7	i	-5*	i	i	i	i	i	i	i
COc1ccc(NS(=O)(=O)c2cccc(C(=O)Nc3cccc(C(=O)O)c3)c2)cc1	i	i	0.14	i	i	i	·	·	·	·	·	·
Cc1nn2c(NCCCN(C)C)c3c(nc2c1-c1ccccc1)CCC3	i	i	-1.46	i	-7.94*	i	-167.0%*	i	-30.5%*	55.0%*	i	i
CCCCNC(=O)c1cc2c(=O)n3cccc(C)c3nc2n(Cc2ccncc2)c1=N	i	i	-1.89	i	-6.68*	i	·	·	·	·	i	i	TRPC4 sel inh 2=i;TRPC4 spec=-19.6%*;HEK293 MPD ctr 2-1=i;HEK293 MPD ctr-1=-341.0%*
O=C(NCCCN1CCOCC1)c1ccc(Sc2ccc(F)cc2)c([N+](=O)[O-])c1	i	i	-0.53	i	i	i	·	·	·	·	·	·
CCCCC(=O)NC(c1ccc(Cl)cc1Cl)c1ccc2cccnc2c1O (centres undefined)	i	i	0.78	i	-5.17*	i	-154.0%*	i	-29.5%*	i	i	i
CCCC(=O)NC(c1ccc(C(C)C)cc1)c1ccc2cccnc2c1O (centres undefined)	i	i	0.68	i	-6.4*	i	i	i	i	i	i	i
CCOC(=O)N1CCN(C(=O)c2ccccc2Oc2ccccc2)CC1	i	i	-0.09	i	-6.14*	i	94.0%*	i	26.0%*	i	67.0%*	·
O=C(Nc1ccc(C2=NCCN2)cc1)c1ccc(C(=O)Nc2ccc(C3=NCCN3)cc2)c([N+](=O)[O-])c1	i	i	-0.82	i	i	15.3*	440.5%*	i	70.0%*	i	i	193.0%*

Bioassay records deposited in PubChem BioAssay by Johns Hopkins Ion Channel Center.
